Sampled rows, rich in hits. Any-hit rate of the full collection: about 5.4%.
PostGolgi ctrl: growth inhibition of yeast control strain, primary screen, counter-screen for post-Golgi transport modulator project | AID 738, 2007 | efflux-deficient yeast background strain, growth absorbance A615, 16 h | inhibition, % at 10 µM | 98,000 tested, 5% active
E coli WT exp: growth inhibitors of wild-type E. coli, primary screen, strain BW25113, expanded library, OD600; OD600 absorbance; growth inhibition, % at 100 µM; 98,000 tested, 0.15% active; AID 710, 2007;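 active = growth inhibition above about 50% at one test dose, limit read from the data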;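 also: growth measured after 20 h incubation at 37 °C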
PLAP activator: PLAP enzyme activators, biochemical, luminescence, HTS | Alkaline phosphatase, placental type (Homo sapiens), P05187 | purified PLAP enzyme, luminescent substrate read-out; stronger effect = higher value | activation fold at 20 µM | 96,000 tested, 1.2% active; in the data active = activation fold above about 2
Target sequence (P05187 whole entry, looked up): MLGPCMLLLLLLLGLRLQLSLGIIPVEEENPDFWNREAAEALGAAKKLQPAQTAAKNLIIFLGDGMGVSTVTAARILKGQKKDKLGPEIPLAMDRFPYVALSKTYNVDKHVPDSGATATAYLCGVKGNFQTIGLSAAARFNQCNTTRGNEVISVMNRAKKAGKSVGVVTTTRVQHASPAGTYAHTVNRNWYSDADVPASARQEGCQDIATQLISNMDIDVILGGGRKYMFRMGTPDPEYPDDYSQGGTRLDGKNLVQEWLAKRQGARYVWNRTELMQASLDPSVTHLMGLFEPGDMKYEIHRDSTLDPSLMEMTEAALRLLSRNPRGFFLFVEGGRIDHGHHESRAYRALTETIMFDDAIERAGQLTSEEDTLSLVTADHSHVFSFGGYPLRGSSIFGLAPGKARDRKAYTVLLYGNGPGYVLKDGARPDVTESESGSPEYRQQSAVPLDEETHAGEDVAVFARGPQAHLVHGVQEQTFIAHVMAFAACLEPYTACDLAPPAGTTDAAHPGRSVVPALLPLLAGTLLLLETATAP
PostGolgi yeast: phenotypic screen on post-Golgi transport, primary screen. post-Golgi transport phenotypic cell assay. inhibition, % at 10 µM. 98,000 tested, 0.9% active. AID 739, 2007;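 also: yeast cells grown in 1536-well plates; yeast grown about 18 h at 30C before absorbance read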
HePTP inhibitor: inhibitors of human HePTP phosphatase, primary screen, biochemical, absorbance, leukemia target | 110,000 tested, 0.64% active | recombinant HePTP phosphatase activity, OD absorbance | inhibition, % at 20 µM | AID 521, 2006 | Tyrosine-protein phosphatase non-receptor type 7 (Homo sapiens), P35236; in the data active = inhibition above about 50%;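 also: plate controls were vehicle for no effect and reference inhibitor for full effect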
Ecoli tolC: growth inhibitors of E. coli tolC mutant, primary screen, strain BW25113 ΔtolC::kan, 384-well; 65,000 tested, 2.2% active; growth inhibition, % at 10 µM (by protocol); OD615;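 active = growth inhibition at or above a cutoff equal to the mean over every tested compound plus 3 SD, cut at about 60% in these data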;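 also: growth measured after 20 h incubation at 37 °C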
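Material: E. coli BW25113 ΔtolC::kan, tolC deletion mutant strain. Measure: percent growth inhibition. Schedule: 37 °C, 20 h exposure. Doses: single-point testing at 10 µM. Signal: A615 absorbance measurement. Buffer or medium: kanamycin-containing LB broth (50 µg/mL).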
An asterisk follows results filed as active; . = no result shown. Rule as the data show it, unless noted: active = inhibition above about 30%; inactive = the rest.

SMILES	PostGolgi ctrl	E coli WT exp	PLAP activator	PostGolgi yeast	HePTP inhibitor	Ecoli tolC
CC(C)(C)c1cc(Br)ccc1OCC(=O)Nc1cccc([N+](=O)[O-])c1	.	.	.	.	8	.
O=C1c2cnc3nc(SCc4cccc(Cl)c4)nn3c2CC2c3ccccc3CCN12 (stereo not given)	42*	-15	1.3	16	.	.
Cc1ccc(Cl)cc1NC(=O)COC(=O)CC1CC2CCC1C2 (stereo not given)	-1	-6	0.7	19	.	.
CC(C)(Oc1ccc(Cl)cc1)C(=O)N1CCN(c2ccccn2)CC1	50*	-1	.	1	4	47
CC1CCN(c2nc3ccccc3n3cnnc23)CC1	.	.	.	.	-2	.
CC(C)(C)OC(=O)NCCc1nnc(SCc2ccc(Cl)cc2)o1	15	6	0.9	1	.	.
CC(=O)c1c(C)n([O-])c2ccc(C)cc2[n+]1=O	12	53*	1	18	8	72*
Cc1ccccc1SCc1noc(C(=O)NC(C)C)c1C(=O)O	-7	1	1	7	.	.
O=C1C2C3C=CC(C3=C3CCCCC3)C2C(=O)N1c1ccc(Cl)c(Cl)c1 (stereo not given)	.	.	.	.	-8	.
O=C(Nc1ccccc1N1CCCCC1)c1ccco1	33*	11	0.9	2	.	.
Cc1ccc2[nH]c(=O)c(CN(CC3CCCO3)S(=O)(=O)c3c(C)ccc4nsnc34)cc2c1 (stereo not given)	32*	-1	1.6	1	3	9
CC1(C)Cc2c(sc3c2c(=N)n(Cc2ccco2)c(=O)n3Cc2ccccc2)CO1	13	-2	1.4	-2	-10	51
COc1ccc(N2C(=O)CCC([N+](=O)[O-])=C2C)cc1	.	.	.	.	-5	.
CCOc1ccccc1C(=O)Nc1cc(OC)ccc1OC	47*	-7	0.9	1	5	14
O=C(NN1C(=O)/C(=C/c2ccc(O)cc2)SC1=S)c1ccccc1Br	.	.	.	.	-11	.
COc1cc(S(=O)(=O)Nc2ccccc2C)ccc1Cl	20	3	1	-6	4	14
COc1ccc(S(=O)(=O)N2CCC(n3cnc4cc(C(F)(F)F)ccc43)CC2)cc1	41*	-1	1.8	-2	-6	21
Cc1cc(O)c(/C=N/Nc2ccc(Cl)cc2)c(=O)o1	8	95*	0.9	66*	.	.
Cc1ccccc1N=C1NC(=O)CS1	1	-8	1.1	-5	3	-3
O=C(c1ccccc1)c1cccc(NC(=O)c2ccco2)c1	38*	2	0.6	-4	8	32
S=C(NCc1ccco1)Nc1ccc(Cl)c(Cl)c1	41*	47	0.9	4	.	.
COc1ccc2c(c1)CCc1c(C(=O)Nc3cc(C)n(Cc4ccc(Cl)cc4)n3)noc1-2	0	-9	0.8	0	6	8
CC(C)c1nc(SCC(=O)Nc2nc3c(s2)CCCC3)c2ccccc2n1	39*	-5	1.2	22	.	.
Cn1ccnc1SCC(=O)c1ccc(-c2ccccc2)cc1	.	.	.	.	8	.
O=S(=O)(NCc1csc(-c2ccccc2)n1)c1ccc(Cl)s1	33*	-1	.	3	-7	46
SMILES	PostGolgi ctrl	E coli WT exp	PLAP activator	PostGolgi yeast	HePTP inhibitor	Ecoli tolC
Cn1c(=O)c2c(SCc3cccnc3)nc(CC(C)(C)C)nc2n(C)c1=O	54*	-18	1.5	6	-10	97*
CCOC(=O)C1CCCN(S(=O)(=O)c2ccc(OC)cc2)C1 (stereo not given)	13	-2	1.4	9	.	.
COc1ccc(/C=N\NC(=O)CNc2ccccc2C)cc1Cl	.	.	.	.	-12	.
Cc1cccc(-n2ncc3c(N)ncnc32)c1	2	-8	0.9	2	7	12
COC(=O)C1=CN(Cc2ccc(C)cc2)C=C(C(=O)OC)C1c1ccc(OC(F)(F)F)cc1	.	.	.	.	-2	.
CCCCCc1nc2c(C#N)c(-c3ccc(Cl)cc3)ccn2n1	34*	-14	0.9	-2	.	.
Fc1ccc(-c2cc3nc(-c4ccccc4)cc(N4CCN(CCN5CCOCC5)CC4)n3n2)cc1	19	9	1.6	5	12	29
CCOCCCn1c(-c2ccc(Cl)cc2)n[nH]c1=S	-3	-5	2.4*	-10	.	.
N#Cc1c(NC(=O)CSc2nnc(-c3ccccc3O)n2-c2ccccc2)sc2c1CCCC2	40*	-5	1.9	24	8	14
CC1CCCCN1C(=O)Cn1cc(/C=C2/C(=O)Nc3ccccc32)c2ccccc21 (stereo not given)	77*	-15	1.2	61*	.	.
O=C(CNc1ccc2ccccc2c1)N/N=C/c1ccc(Br)c([N+](=O)[O-])c1	.	.	.	.	3	.
Oc1ccc(/C=N/n2c(-c3ccccc3)n[nH]c2=S)cc1O	.	.	.	.	-12	.
COc1cc(/C=C(\C#N)c2nc3c(s2)CCCC3)ccc1O	56*	-2	0.7	5	.	.
Cc1cc(NC(=O)c2noc3c2CCCC3)nn1Cc1ccc(Cl)cc1	23	6	0.9	-11	4	81*
CCCOC(=O)NC(c1ccccc1)C(Cl)(Cl)Cl (stereo not given)	.	.	.	.	-10	.
CCc1c(C)nc2cc(-c3ccc(OC)c(OC)c3)nn2c1NCC1CC1	22	-12	2*	12	.	.
CN(C(=O)CSc1nnc(Nc2ccccc2)s1)c1c(N)n(Cc2ccccc2)c(=O)[nH]c1=O	6	-10	2.1*	-5	.	.
Cc1ccc(C2(c3ccc(C)cc3)CC2C(=O)Nc2cccnc2)cc1 (stereo not given)	.	.	.	.	10	.
Fc1cccc(CN2CCN(Cc3ccco3)CC2)c1	.	.	.	.	-6	.
O=C(CC1Nc2ccccc2NC1=O)Nc1cc(Cl)cc(Cl)c1 (stereo not given)	67*	6	1.2	12	.	.
O=S(=O)(c1ccccc1)N1CCN(Cc2ccccc2C(F)(F)F)CC1	17	-4	1	0	7	64*
Cc1ccc(OCC(=O)Nc2ccccc2O)c(C)c1	.	.	.	.	4	.
Cc1ccc(C23CC4CC(CC(C(=O)Nc5ccc(F)cc5F)(C4)C2)C3)cc1	.	.	.	.	72*	.
COc1ccc(OC)c(N2CC(O)=C(c3nc4ccccc4s3)C2=N)c1	3	-16	2*	-6	.	.
C=CCN1C(=O)/C(=C\c2ccc(-c3cccc([N+](=O)[O-])c3)o2)C(=O)NC1=S	.	.	.	.	96*	.
CC(C)(NCc1ccccc1Cl)C(=O)O	.	.	.	.	4	-25
COc1ccccc1-c1nc(C#N)c(N2CCN(c3ccccc3)CC2)o1	26	-10	1	3	4	20
Cc1cc(C)nc(NS(=O)(=O)c2ccc(N/C=C/C(=O)c3ccc(Br)cc3)cc2)n1	.	.	.	.	-5	.

Screening results: PubChem BioAssay, several laboratories
